This note sets out measurements from ChEMBL document CHEMBL5385870, “Amide containing NBTI antibacterials with reduced hERG inhibition, retained antimicrobial activity against gram-positive bacteria and in vivo efficacy” (Eur J Med Chem, 2023).

The subject of data set [1] is Staphylococcus aureus. Briefly: Antimicrobial activity against cefoxitin/gentamicin/kanamycin/rifampicin/streptomycin/sulfamethoxazole/tetracycline-resistant Staphylococcus aureus assessed as reduction in bacterial growth incubated for 20 hrs by broth microdilution analysis. The data set is classed as functional. A digest of the protocol: (§1)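 MIC was determined by broth microdilution per CLSI/EUCAST. Inoculum was 10^5 CFU/mL in cation-adjusted Mueller-Hinton broth with TES, with compounds in DMSO, incubated 20 h at 35 °C. MIC was read visually as the lowest concentration without turbidity. Tetracycline was the plate control.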
In general terms: Dilution methods test growth across graded concentrations, often in twofold steps.

In data set [2] the target is DNA gyrase (Staphylococcus aureus, UniProt P0A0K8+P20831). Briefly: Inhibition of Staphylococcus aureus DNA gyrase supercoiling incubated for 30 mins in presence of ATP. The data set is classed as protein-complex assay. The essentials: (§2)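 Gyrase supercoiling plate assay (triplex capture on streptavidin plates with immobilized biotinylated oligonucleotide): 1.5 U enzyme, 0.75 µg relaxed pNO1 plasmid, inhibitor in 10% DMSO/0.008% Tween-20, 37 °C 30 min, 30 µl. Buffer for E. coli: 35 mM Tris pH 7.5, 1 mM ATP; S. aureus: 40 mM HEPES-KOH pH 7.6, 2 mM ATP, 500 mM K-glutamate. Diamond dye fluorescence (ex 495/em 537 nm). Pre-screen 100 and 1 µM; IC50 from seven concentrations by four-parameter fit, mean of two runs.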
Chain of DNA gyrase (Staphylococcus aureus, UniProt P0A0K8+P20831) (P0A0K8 whole entry): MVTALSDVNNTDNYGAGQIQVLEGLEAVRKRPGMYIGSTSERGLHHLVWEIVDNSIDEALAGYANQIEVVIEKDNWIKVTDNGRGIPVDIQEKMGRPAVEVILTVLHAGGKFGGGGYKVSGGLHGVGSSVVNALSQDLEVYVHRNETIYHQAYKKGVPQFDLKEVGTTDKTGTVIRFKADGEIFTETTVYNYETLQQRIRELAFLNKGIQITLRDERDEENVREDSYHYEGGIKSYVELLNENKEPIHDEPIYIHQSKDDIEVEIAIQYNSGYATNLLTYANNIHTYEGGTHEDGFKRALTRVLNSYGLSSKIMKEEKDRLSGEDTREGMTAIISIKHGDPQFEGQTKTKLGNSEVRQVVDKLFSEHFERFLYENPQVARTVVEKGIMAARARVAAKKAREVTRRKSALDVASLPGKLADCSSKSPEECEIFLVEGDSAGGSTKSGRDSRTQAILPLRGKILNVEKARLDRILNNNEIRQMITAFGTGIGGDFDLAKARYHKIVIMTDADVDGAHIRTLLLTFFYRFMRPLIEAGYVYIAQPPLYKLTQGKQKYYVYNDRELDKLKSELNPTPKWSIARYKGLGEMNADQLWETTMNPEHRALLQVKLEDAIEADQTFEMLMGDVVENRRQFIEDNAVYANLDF
Chain of DNA gyrase (Staphylococcus aureus, UniProt P0A0K8+P20831) (P20831 whole entry): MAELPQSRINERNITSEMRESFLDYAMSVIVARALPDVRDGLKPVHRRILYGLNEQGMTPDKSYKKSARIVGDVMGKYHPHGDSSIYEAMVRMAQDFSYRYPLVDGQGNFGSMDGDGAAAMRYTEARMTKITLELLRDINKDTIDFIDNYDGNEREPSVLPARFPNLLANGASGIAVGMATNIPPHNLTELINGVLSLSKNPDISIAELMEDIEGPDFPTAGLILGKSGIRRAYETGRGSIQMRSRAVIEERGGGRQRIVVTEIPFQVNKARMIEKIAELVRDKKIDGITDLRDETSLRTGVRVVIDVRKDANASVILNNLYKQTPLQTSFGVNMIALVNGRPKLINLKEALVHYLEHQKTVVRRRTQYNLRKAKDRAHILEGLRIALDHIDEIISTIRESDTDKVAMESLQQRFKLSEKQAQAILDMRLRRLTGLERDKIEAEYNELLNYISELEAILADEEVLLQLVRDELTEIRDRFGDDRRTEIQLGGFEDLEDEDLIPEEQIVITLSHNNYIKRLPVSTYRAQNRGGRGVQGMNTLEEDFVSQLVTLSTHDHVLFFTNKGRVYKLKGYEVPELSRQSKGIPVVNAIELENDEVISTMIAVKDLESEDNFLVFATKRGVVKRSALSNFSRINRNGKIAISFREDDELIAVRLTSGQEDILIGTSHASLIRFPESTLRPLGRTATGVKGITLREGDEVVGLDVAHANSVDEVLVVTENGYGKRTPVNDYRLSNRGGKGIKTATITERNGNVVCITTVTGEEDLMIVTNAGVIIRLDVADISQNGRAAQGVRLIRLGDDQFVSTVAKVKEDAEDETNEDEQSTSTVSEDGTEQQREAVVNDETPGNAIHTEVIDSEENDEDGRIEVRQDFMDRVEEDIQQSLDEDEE

Data set [3] has as its system Escherichia coli. Briefly: Antimicrobial activity against Escherichia coli D22 assessed as reduction in bacterial growth incubated for 20 hrs by broth microdilution analysis. The format is functional.
In a further data set the test system is Pseudomonas aeruginosa. Briefly: Antimicrobial activity against Pseudomonas aeruginosa RDK 184 assessed as reduction in bacterial growth incubated for 20 hrs by broth microdilution analysis. The format is functional.
The test system of another data set is Acinetobacter baumannii. Briefly: Antimicrobial activity against Acinetobacter baumannii assessed as reduction in bacterial growth incubated for 20 hrs by broth microdilution analysis. The format is functional.
In data set [4] the target is DNA topoisomerase 2-alpha (Homo sapiens) (UniProt P11388). Briefly: Inhibition of human DNA topoisomerase 2-alpha assessed as residual activity at 100 uM incubated for 30 mins relative to control.
Chain of DNA topoisomerase 2-alpha (Homo sapiens) (P11388 whole entry): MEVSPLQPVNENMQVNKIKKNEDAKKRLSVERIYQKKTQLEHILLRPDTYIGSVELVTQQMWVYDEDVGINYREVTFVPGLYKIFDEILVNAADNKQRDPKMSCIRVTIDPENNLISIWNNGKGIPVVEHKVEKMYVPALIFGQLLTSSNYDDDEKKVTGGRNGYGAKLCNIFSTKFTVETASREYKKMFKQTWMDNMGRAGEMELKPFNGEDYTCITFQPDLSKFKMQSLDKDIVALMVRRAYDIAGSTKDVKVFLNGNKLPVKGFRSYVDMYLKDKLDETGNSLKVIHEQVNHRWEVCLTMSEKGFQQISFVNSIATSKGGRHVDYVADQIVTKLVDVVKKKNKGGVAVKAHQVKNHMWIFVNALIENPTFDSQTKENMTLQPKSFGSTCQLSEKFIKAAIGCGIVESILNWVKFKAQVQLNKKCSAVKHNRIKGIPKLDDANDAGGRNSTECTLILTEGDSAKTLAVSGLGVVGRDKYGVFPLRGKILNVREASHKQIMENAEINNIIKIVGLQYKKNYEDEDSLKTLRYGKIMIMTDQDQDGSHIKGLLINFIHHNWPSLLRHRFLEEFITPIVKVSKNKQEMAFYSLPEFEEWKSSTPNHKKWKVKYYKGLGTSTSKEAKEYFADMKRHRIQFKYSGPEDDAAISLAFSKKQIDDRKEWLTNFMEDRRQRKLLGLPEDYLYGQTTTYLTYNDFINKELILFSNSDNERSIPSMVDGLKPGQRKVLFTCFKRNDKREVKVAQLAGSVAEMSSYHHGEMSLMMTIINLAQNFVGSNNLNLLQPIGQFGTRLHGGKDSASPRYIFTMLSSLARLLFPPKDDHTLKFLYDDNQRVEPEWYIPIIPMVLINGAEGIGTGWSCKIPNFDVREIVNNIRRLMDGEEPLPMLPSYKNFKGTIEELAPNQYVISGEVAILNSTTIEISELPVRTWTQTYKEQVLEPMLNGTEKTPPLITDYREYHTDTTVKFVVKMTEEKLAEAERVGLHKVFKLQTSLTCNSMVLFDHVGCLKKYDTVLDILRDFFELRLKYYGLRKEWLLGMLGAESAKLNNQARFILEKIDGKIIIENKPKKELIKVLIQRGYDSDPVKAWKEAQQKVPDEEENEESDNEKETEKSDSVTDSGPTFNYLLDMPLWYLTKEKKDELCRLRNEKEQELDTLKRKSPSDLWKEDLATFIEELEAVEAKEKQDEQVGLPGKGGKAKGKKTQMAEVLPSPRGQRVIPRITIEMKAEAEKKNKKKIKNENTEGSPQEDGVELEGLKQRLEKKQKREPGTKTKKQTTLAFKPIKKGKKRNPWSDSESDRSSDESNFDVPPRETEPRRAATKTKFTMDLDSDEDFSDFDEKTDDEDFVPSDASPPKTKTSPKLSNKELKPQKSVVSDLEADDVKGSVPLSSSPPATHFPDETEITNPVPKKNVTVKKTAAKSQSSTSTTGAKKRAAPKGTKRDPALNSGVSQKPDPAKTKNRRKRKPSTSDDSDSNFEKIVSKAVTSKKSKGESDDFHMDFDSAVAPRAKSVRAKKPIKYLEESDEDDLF
Data set [5] relates to Staphylococcus aureus. Briefly: Antimicrobial activity against cefoxitin/ciprofloxacin/clindamycin/erythromycin/tetracycline/thiamulin/trimethoprim-resistant Staphylococcus aureus assessed as reduction in bacterial growth incubated for 20 hrs by broth microdilution analysis. The data set is classed as functional. The essentials: as §1
The next data set concerns the target Topoisomerase IV (Staphylococcus aureus, UniProt P0C1S7+P0C1U9). Briefly: Inhibition of Staphylococcus aureus DNA topoisomerase 4 relaxation activity measured for 30 mins. The format is protein-complex assay. A digest of the protocol:
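TopoIV relaxation plate assay: 1.5 U enzyme with 0.75 µg supercoiled pNO1 plasmid, inhibitor in 10% DMSO/0.008% Tween-20, 37 °C 30 min; E. coli buffer 40 mM HEPES-KOH pH 7.6 with 1 mM ATP, S. aureus buffer 50 mM Tris pH 7.5 with 1.5 mM ATP.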

The test system of data set [6] is Staphylococcus aureus. Briefly: Antimicrobial activity against Staphylococcus aureus ATCC 29213 assessed as reduction in bacterial growth incubated for 20 hrs by broth microdilution analysis. The data set is classed as functional. The essentials: as §1
Data set [7] has as its target DNA gyrase (Escherichia coli, UniProt P0AES4+P0AES6). Briefly: Inhibition of Escherichia coli DNA gyrase supercoiling incubated for 30 mins in presence of ATP. The format is protein-complex assay. The essentials: as §2
The next data set deals with Enterococcus faecalis. Briefly: Antimicrobial activity against Enterococcus faecalis DRK 057 assessed as reduction in bacterial growth incubated for 20 hrs by broth microdilution analysis. The format is functional.
Data set [8] is described as follows: Inhibition of Escherichia coli DNA topoisomerase 4 relaxation activity measured for 30 mins. The essentials:
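TopoIV relaxation plate assay: 1.5 U enzyme with 0.75 µg supercoiled pNO1 plasmid, inhibitor in 10% DMSO/0.008% Tween-20, 37 °C 30 min; E. coli buffer 40 mM HEPES-KOH pH 7.6 with 1 mM ATP, S. aureus buffer 50 mM Tris pH 7.5 with 1.5 mM ATP. Triplex capture, Diamond dye fluorescence 495/537 nm.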

Data set [9] relates to Escherichia coli. Briefly: Antimicrobial activity against Escherichia coli ATCC 25922 assessed as reduction in bacterial growth incubated for 20 hrs by broth microdilution analysis. The data set is classed as functional.
The subject of data set [10] is Escherichia coli. Briefly: Antimicrobial activity against multidrug-resistant Escherichia coli assessed as reduction in bacterial growth incubated for 20 hrs by broth microdilution analysis. The data set is classed as functional. The essentials:
as §1

Data set [11] relates to hERG. Briefly: Selectivity index, ratio of IC50 for inhibition of hERG fluorescence polarization assay to MIC for antimicrobial activity against Staphylococcus aureus ATCC 29213 assessed as reduction in bacterial growth. The data set is classed as toxicity. The following applies: human; read-out: Selectivity Index.
A further data set deals with HepG2. Briefly: Cytotoxicity against human HepG2 cells assessed as inhibition of cell growth at 50 uM incubated for 72 hrs by […]. The data set is classed as functional. More on the design: scale not given: the % may be the effect or the level left. A digest of the protocol: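 HepG2 in DMEM with 10% FBS, 2 mM glutamine, penicillin/streptomycin, 37 °C, 5% CO₂; seeded 8,000 cells/well, attached overnight, then treated 1.25–100 µM or vehicle for 72 h. Metabolic activity by CellTiter 96 Aqueous One (MTS) absorbance 492 nm.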

Data set [12] can be described thus: Antimicrobial activity against Salmonella alachua RDK 030c assessed as reduction in bacterial growth incubated for 20 hrs by broth microdilution analysis. The format is functional.
For data set [13], the system named is hERG. Briefly: Selectivity index, ratio of IC50 for inhibition of hERG fluorescence polarization assay to MIC for antimicrobial activity against multidrug-resisitant Staphylococcus aureus assessed as reduction in bacterial growth. The data set is classed as toxicity. The note with it: human; read-out: Selectivity Index. (Block of hERG is tested as a sign of cardiac risk.)

In data set [14] the test system is Escherichia coli. Briefly: Antimicrobial activity against Escherichia coli N43 assessed as reduction in bacterial growth incubated for 20 hrs by broth microdilution analysis. The format is functional.
In data set [15] the target is Voltage-gated inwardly rectifying potassium channel KCNH2 (Homo sapiens, UniProt Q12809). Briefly: Inhibition of hERG fluorescence polarization assay. The format is toxicity.
Chain of Voltage-gated inwardly rectifying potassium channel KCNH2 (Q12809 whole entry): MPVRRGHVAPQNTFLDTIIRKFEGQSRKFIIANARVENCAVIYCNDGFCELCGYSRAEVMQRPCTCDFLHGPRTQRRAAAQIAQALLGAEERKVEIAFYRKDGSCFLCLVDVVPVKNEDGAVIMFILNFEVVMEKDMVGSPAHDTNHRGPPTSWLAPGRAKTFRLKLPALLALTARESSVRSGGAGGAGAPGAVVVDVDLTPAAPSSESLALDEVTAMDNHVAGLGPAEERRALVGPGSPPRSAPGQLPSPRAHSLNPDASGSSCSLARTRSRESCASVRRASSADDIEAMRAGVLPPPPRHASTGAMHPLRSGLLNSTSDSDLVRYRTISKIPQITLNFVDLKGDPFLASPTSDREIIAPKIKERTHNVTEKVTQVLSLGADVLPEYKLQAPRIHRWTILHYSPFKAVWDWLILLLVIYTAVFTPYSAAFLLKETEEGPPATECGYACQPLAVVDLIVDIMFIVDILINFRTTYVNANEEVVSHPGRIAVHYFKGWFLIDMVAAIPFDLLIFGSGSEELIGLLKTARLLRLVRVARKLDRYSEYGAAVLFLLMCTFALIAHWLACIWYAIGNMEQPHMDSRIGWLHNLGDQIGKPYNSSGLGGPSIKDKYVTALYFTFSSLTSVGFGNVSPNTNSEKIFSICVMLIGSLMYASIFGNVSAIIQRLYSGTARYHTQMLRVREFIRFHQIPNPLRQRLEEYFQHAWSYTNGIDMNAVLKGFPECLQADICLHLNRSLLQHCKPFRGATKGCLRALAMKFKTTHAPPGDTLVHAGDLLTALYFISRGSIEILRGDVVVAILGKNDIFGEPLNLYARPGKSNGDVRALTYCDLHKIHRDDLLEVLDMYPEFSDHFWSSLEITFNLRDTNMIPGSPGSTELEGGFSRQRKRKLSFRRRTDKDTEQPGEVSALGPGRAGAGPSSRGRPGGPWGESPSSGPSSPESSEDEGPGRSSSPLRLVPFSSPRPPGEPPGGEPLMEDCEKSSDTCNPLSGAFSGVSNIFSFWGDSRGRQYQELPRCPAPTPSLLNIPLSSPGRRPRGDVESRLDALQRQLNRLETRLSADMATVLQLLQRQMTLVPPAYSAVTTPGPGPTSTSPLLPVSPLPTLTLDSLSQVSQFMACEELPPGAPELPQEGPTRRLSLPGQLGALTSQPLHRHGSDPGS
In data set [16] the test system is Staphylococcus aureus. Briefly: Antimicrobial activity against multidrug-resistant Staphylococcus aureus assessed as reduction in bacterial growth incubated for 20 hrs by broth microdilution analysis. The format is functional. A digest of the protocol: as §1
A further data set has as its system Klebsiella pneumoniae. Briefly: Antimicrobial activity against Klebsiella pneumoniae assessed as reduction in bacterial growth incubated for 20 hrs by broth microdilution analysis. The format is functional.

A word on the MIC: it is the lowest concentration found to suppress growth. By IC50 is commonly meant the concentration at which inhibition is half-maximal.

In brackets after ≈: the same amount, converted by molar mass.

With `COc1ccc2nccc(OC[C@H]3CC[C@H](NC(=O)c4cc(F)c(Br)c(F)c4)CC3)c2n1`, the MIC was greater than 64.8 µM with Staphylococcus aureus [1]; 64.8 µM in the data set with Escherichia coli [3]; greater than 64.8 µM in the data set on Pseudomonas aeruginosa; greater than 64.8 µM in the data set with Acinetobacter baumannii; 64.8 µM in the data set on Staphylococcus aureus [5]; 253 µM in the data set on Staphylococcus aureus [6]. Besides, the MIC was greater than 64.8 µM with Enterococcus faecalis; 64.8 µM in the data set with Escherichia coli [9]; greater than 64.8 µM with Escherichia coli [10]; greater than 64.8 µM in [12]; 64.8 µM in the data set with Escherichia coli [14]; greater than 64.8 µM in the data set with Staphylococcus aureus [16]. For the same molecule, the MIC with Klebsiella pneumoniae is greater than 64.8 µM. For the same molecule, the IC50 was greater than 100000 nM on DNA gyrase [2]; greater than 100000 nM against Topoisomerase IV; greater than 100000 nM on DNA gyrase [7]; greater than 100000 nM in [8]; greater than 30000 nM in [15]. The figures for the Activity (in data set [4]; with HepG2) were 101% and 90%, respectively. Also, the selectivity ratio in the data set on hERG [11] and in the data set with hERG [13] was no less than 0.119 each time.
For `COc1ccc2nccc(CCN3CCC(NC(=O)c4cc(F)c(Cl)c(F)c4)CC3)c2n1`, the MIC in the data set on Staphylococcus aureus [1] is 0.137 µM (≈ 0.0631 µg/mL); in the data set with Escherichia coli [3], 0.542 µM; in the data set with Pseudomonas aeruginosa it was greater than 278 µM; in the data set with Acinetobacter baumannii, 4.34 µM; in the data set on Staphylococcus aureus [5], 0.271 µM; in the data set on Staphylococcus aureus [6], 0.137 µM. Also, the MIC was 2.17 µM (≈ 1 µg/mL) with Enterococcus faecalis; 69.4 µM with Escherichia coli [9]; greater than 278 µM in the data set on Escherichia coli [10]; greater than 278 µM in data set [12]; 0.135 µM with Escherichia coli [14]; 0.271 µM (≈ 0.125 µg/mL) in the data set on Staphylococcus aureus [16]. Further, in the data set on Klebsiella pneumoniae, the MIC is greater than 278 µM. Besides, the IC50 at DNA gyrase [2] amounted to 220 nM; against Topoisomerase IV, 177 nM; on DNA gyrase [7] it was 236 nM; in [8] it was 41 nM; in data set [15], 178 nM. Besides, the Activity in data set [4] is 101%; in the data set on HepG2 it was 84%. Further, the selectivity ratio with hERG [11] is 1.3; in the data set on hERG [13], 0.656.
`COc1ccc2nccc(CCN3CCC(NC(=O)c4ccc(I)c(F)c4)CC3)c2n1`: the MIC was 0.058 µM (≈ 0.031 µg/mL) with Staphylococcus aureus [1]; 0.468 µM with Escherichia coli [3]; greater than 240 µM with Pseudomonas aeruginosa; 240 µM with Acinetobacter baumannii; 0.234 µM in the data set on Staphylococcus aureus [5]; 0.058 µM in the data set on Staphylococcus aureus [6]. For the same molecule, the minimal inhibitory concentration (MIC) in the data set on Enterococcus faecalis was 0.468 µM (≈ 0.25 µg/mL); in the data set with Escherichia coli [9] it was 240 µM; in the data set on Escherichia coli [10], greater than 240 µM; in data set [12], greater than 240 µM; with Escherichia coli [14], 0.234 µM; with Staphylococcus aureus [16], 0.234 µM (≈ 0.125 µg/mL). Further, the MIC in the data set on Klebsiella pneumoniae was greater than 240 µM. The IC50 was determined as 114 nM at DNA gyrase [2]; 261 nM on Topoisomerase IV; 277 nM at DNA gyrase [7]; 43 nM in data set [8]; 96 nM in data set [15]. For the same molecule, the Activity was 102% in data set [4] and 89% with HepG2. Also, the values for the selectivity ratio in the data set on hERG [11] and with hERG [13] were 1.65 and 0.41, respectively.
For `CN(C)[C@@H]1C(O)=C(C(N)=O)C(=O)[C@@]2(O)C(O)=C3C(=O)c4c(O)cccc4[C@@](C)(O)[C@H]3C[C@@H]12` [TETRACYCLINE], the MIC with Escherichia coli [3] is 1 µg/mL; with Acinetobacter baumannii, greater than 4 µg/mL; in the data set with Staphylococcus aureus [5] it was greater than 4 µg/mL; in the data set with Staphylococcus aureus [6], 0.25 µg/mL; in the data set on Escherichia coli [9], 1 µg/mL; in the data set on Escherichia coli [10], greater than 4 µg/mL. Moreover, the MIC was 0.25 µg/mL in the data set on Escherichia coli [14] and greater than 4 µg/mL with Klebsiella pneumoniae.
